{"source": "ChEMBL document CHEMBL1156144", "about": "“Biaryl ethers as novel non-nucleoside reverse transcriptase inhibitors with improved potency against key mutant viruses” (J Med Chem, 2009)", "key": {"Rattus norvegicus": {"tested_on": "Rattus norvegicus", "assay": "AUC in Sprague-Dawley rat at 2 mg/kg, iv", "type": "ADME, organism-based, Plasma", "design": "dose 2 mg/kg, route intravenous", "details": "in vivo"}, "[1]": {"assay": "Half life in Sprague-Dawley rat at 2 mg/kg, iv", "type": "ADME, organism-based", "design": "dose 2 mg/kg, route intravenous", "details": "in vivo"}, "[2]": {"tested_on": "Human immunodeficiency virus", "assay": "Antiviral activity against wild type HIV H9-3B infected in human MT2 cells assessed as inhibition of viral replication measuring p24 level after 3 days in presence of 50% normal human serum", "type": "functional", "details": "Human immunodeficiency virus 1, H9-3B, 72 h, read-out: CIC95", "summary_of_the_method": "(§1)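 Multiple-cycle spread assay in MT2 cells with wild-type H9IIIB virus. Cells were infected overnight at moi ≈ 0.01 without compound, washed, then cultured 3 days across varying compound concentrations in RPMI 1640 with 10% FBS or 50% NHS. p24 was measured in supernatants. CIC95 is the lowest concentration inhibiting replication ≥95%, as the geometric mean of ≥2 determinations.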"}, "[3]": {"tested_on": "Human immunodeficiency virus", "assay": "Antiviral activity against wild type HIV H9-3B infected in human MT2 cells assessed as inhibition of viral replication measuring p24 level after 3 days in presence of 10% fetal bovine serum", "type": "functional", "details": "Human immunodeficiency virus 1, MT2, Serum; read-out: CIC95", "summary_of_the_method": "as §1"}, "[4]": {"assay": "Clearance in Sprague-Dawley rat at 2 mg/kg, iv", "type": "ADME, organism-based", "design": "dose 2 mg/kg, route intravenous", "details": "in vivo"}, "[5]": {"tested_on": "Human immunodeficiency virus", "assay": "Antiviral activity against HIV with reverse transcriptase K103N mutant infected in human MT2 cells assessed as inhibition of viral replication measuring p24 level after 3 days in presence of 10% fetal bovine serum", "type": "functional", "details": "Human immunodeficiency virus 1, MT2, Serum, 72 h; read-out: CIC95", "summary_of_the_method": "(§2)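 Multiple-cycle replication (Spread) assay in MT2 cells with H9IIIB-background mutant virus. Cells were infected overnight at moi ≈ 0.01 without compound, washed, then cultured 3 days across a range of compound concentrations in medium with 10% FBS. p24 was measured in supernatants. CIC95 is the lowest concentration inhibiting replication by ≥95%, reported as the geometric mean of ≥2 determinations.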"}, "[6]": {"target": "Human immunodeficiency virus type 1 reverse transcriptase (Human immunodeficiency virus 1, UniProt Q72547, K103N)", "assay": "Inhibition of RNA-dependent DNA polymerase activity of recombinant HIV reverse transcriptase K103N mutant assessed as BrdU incorporation by standard ECL assay"}, "[7]": {"assay": "Volume of distribution in Sprague-Dawley rat at 2 mg/kg, iv", "type": "ADME, organism-based", "design": "dose 2 mg/kg, route intravenous", "details": "in vivo"}, "[8]": {"assay": "Inhibition of RNA-dependent DNA polymerase activity of wild type HIV reverse transcriptase assessed as BrdU incorporation by standard ECL assay", "design": "species or system Human immunodeficiency virus", "summary_of_the_method": "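Purified recombinant wild-type RT polymerase activity was measured using a 500-nt heteropolymeric RNA template and a biotinylated DNA primer. BrdU incorporation was detected with a ruthenylated anti-BrdU antibody by electrochemiluminescence. Ki is the geometric mean of at least two determinations, each within 25% of the mean.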"}, "[9]": {"tested_on": "Human immunodeficiency virus", "assay": "Antiviral activity against HIV with reverse transcriptase Y181C mutant infected in human MT2 cells assessed as inhibition of viral replication measuring p24 level after 3 days in presence of 10% fetal bovine serum", "type": "functional", "details": "Human immunodeficiency virus 1, MT2, Serum, 72 h; read-out: CIC95", "summary_of_the_method": "as §2"}, "[10]": {"tested_on": "Human immunodeficiency virus", "assay": "Antiviral activity against HIV with reverse transcriptase K103N/Y181C double mutant infected in human MT2 cells assessed as inhibition of viral replication measuring p24 level after 3 days in presence of 10% fetal bovine serum", "type": "functional", "details": "Human immunodeficiency virus 1, MT2, Serum, 72 h; read-out: CIC95", "summary_of_the_method": "as §2"}}, "note": "pKi: −log10 of the molar value."}
{"compound": "CNc1ccc2c(COc3ccc(Cl)c(Oc4cc(Cl)cc(C#N)c4)c3)noc2n1", "values": [{"measurement": "AUC", "setting": "Rattus norvegicus", "result": 0.8, "unit": "µM"}, {"measurement": "half-life", "setting": "[1]", "result": 2, "unit": "h"}, {"measurement": "IC95", "setting": "[2]", "result": 103, "unit": "nM"}, {"measurement": "IC95", "setting": "[3]", "result": 103, "unit": "nM"}, {"measurement": "clearance", "setting": "[4]", "result": 24.6, "unit": "mL/min/kg"}, {"measurement": "IC95", "setting": "[5]", "result": 309, "unit": "nM"}, {"measurement": "pKi", "setting": "[6]", "result": 9.05}, {"measurement": "Vd", "setting": "[7]", "result": 2, "unit": "L/kg"}, {"measurement": "pKi", "setting": "[8]", "result": 9.52}]}
{"compound": "CN(C)c1ccc2c(COc3ccc(Cl)c(Oc4cc(Cl)cc(C#N)c4)c3)noc2n1", "values": [{"measurement": "IC95", "setting": "[2]", "result": 309, "unit": "nM"}, {"measurement": "IC95", "setting": "[3]", "result": 103, "unit": "nM"}, {"measurement": "IC95", "setting": "[5]", "result": 309, "unit": "nM"}, {"measurement": "pKi", "setting": "[6]", "result": 9.05}, {"measurement": "pKi", "setting": "[8]", "result": 9.52}]}
{"compound": "N#Cc1cc(Cl)cc(Oc2cc(OCc3noc4nc(N5CCCCC5)ccc34)ccc2Cl)c1", "values": [{"measurement": "IC95", "setting": "[3]", "result": "> 8330", "unit": "nM"}, {"measurement": "IC95", "setting": "[9]", "result": "> 8330", "unit": "nM"}, {"measurement": "IC95", "setting": "[5]", "result": "> 8330", "unit": "nM"}, {"measurement": "pKi", "setting": "[6]", "result": 8.14}, {"measurement": "pKi", "setting": "[8]", "result": 8.66}]}
{"compound": "Cc1cc(OCc2n[nH]c3ncccc23)cc(Oc2cc(Cl)cc(C#N)c2)c1Cl", "values": [{"measurement": "IC95", "setting": "[10]", "result": 278, "unit": "nM"}, {"measurement": "IC95", "setting": "[2]", "result": 103, "unit": "nM"}, {"measurement": "IC95", "setting": "[3]", "result": 11, "unit": "nM"}, {"measurement": "IC95", "setting": "[9]", "result": 31, "unit": "nM"}, {"measurement": "IC95", "setting": "[5]", "result": 103, "unit": "nM"}, {"measurement": "pKi", "setting": "[6]", "result": 8.72}, {"measurement": "pKi", "setting": "[8]", "result": 9.40}]}
{"compound": "N#Cc1cc(Cl)cc(Oc2cc(OCc3noc4nc(N5CCNCC5)ccc34)ccc2Cl)c1", "values": [{"measurement": "IC95", "setting": "[10]", "result": 833, "unit": "nM"}, {"measurement": "IC95", "setting": "[2]", "result": 309, "unit": "nM"}, {"measurement": "IC95", "setting": "[3]", "result": 33, "unit": "nM"}, {"measurement": "IC95", "setting": "[9]", "result": 833, "unit": "nM"}, {"measurement": "IC95", "setting": "[5]", "result": 103, "unit": "nM"}, {"measurement": "pKi", "setting": "[6]", "result": 8.52}, {"measurement": "pKi", "setting": "[8]", "result": 8.77}]}
